Source: ChEMBL document CHEMBL1122234, “Oxidation of uric acid. 4. Synthesis, structure, and diabetogenic action of 5-imino-2,4,6(1H,3H,5H)-pyrimidinetrione salts and their alloxan-like covalent adducts” (1983)
Calls of active or inactive are those of the source. No cut-off for these calls is given here.

What was measured:
[1] = Relative potency compared to that of streptozotocin in albino rats.; assay type: functional
[2] = test system: Rattus norvegicus; assay: Diabetogenic activity in Lewis strain of albino rats after iv administration; assay type: functional
Summary of the method: (§1)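 Male Lewis rats (200-230 g), 24 per dose level, fasted 12 h, then dosed by tail-vein iv injection, or ip as a saline suspension when poorly soluble. A rat counted as diabetic if glucosuria (>1%) appeared within 24 h and persisted 5 days. Blood sugar and islet histology were also observed. The dose making 50% of animals diabetic (ED50, mmol/kg) was estimated graphically.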

[3] = Relative potency compared to that of Alloxan in albino rats.; assay type: functional
[4] = test system: Rattus norvegicus; assay: Diabetogenic activity in Lewis strain of albino rats after ip administration; assay type: functional; summary of the method: as §1
[5] = Relative potency compared to that of streptozotocin in albino rats; Inactive nondiabetogenic at the dose 2 g/kg ip; inactive; assay type: functional
[6] = Relative potency compared to that of Alloxan in albino rats; Inactive nondiabetogenic at the dose 2 g/kg ip; inactive; assay type: functional
[7] = test system: Rattus norvegicus; assay: Diabetogenic activity in Lewis strain of albino rats after iv administration; Inactive nondiabetogenic at the dose 2 g/kg ip; inactive; assay type: functional, organism-based; summary of the method: as §1
[8] = Rattus norvegicus, iv, read-out: ED50

Row | SMILES | Relative potency [1] | ED50 [2] [µmol/kg] | Relative potency [3] | ED50 [4] [µmol/kg] | ED50 [2, 8] [µmol/kg] | Relative potency [5] | Relative potency [6] | ED50 [7]
1 | Cl.N=C1C(=O)NC(=O)NC1=O | 1.1 | 140 | 2.2 |  |  |  |  | 
2 | O=C1NC(=O)C2(O)NC(=O)NC2(O)N1 (configuration not stated) |  |  | 1.1 | 1060 |  |  |  | 
3 | Br.N=C1C(=O)NC(=O)NC1=O | 0.9 |  | 1.9 |  | 160 |  |  | 
4 | CN(N=O)C(=O)N[C@@H](C=O)[C@@H](O)[C@H](O)[C@H](O)CO [STREPTOZOCIN] | 1 |  | 2.1 |  | 150 |  |  | 
5 | O=C1NC(=O)C(O)(O)C(=O)N1 | 0.5 |  | 1 | 1120 | 310 |  |  | 
6 | NC(=O)NC1(O)C(=O)NC(=O)NC1=O | 1 |  | 2.1 |  | 150 |  |  | 
7 | NC(=O)NC1(N)C(=O)NC(=O)NC1=O |  |  |  |  |  | inactive | inactive | inactive
8 | Cl.NC1(O)C(=O)NC(=O)NC1=O | 1.1 | 140 | 2.2 |  |  |  |  | 
9 | Br.NC1(O)C(=O)NC(=O)NC1=O | 1 |  | 2.1 |  | 150 |  |  | 
